Test results reported in publication PMC4767723 (Drugs in R&D, 2016).
Like-named read-outs stand apart in the source and are kept apart here.

How the values were obtained:
[1] = assay type: in vivo, human; conditions: for Change in AUCss on fostamatinib co-administration with OC / Change in Cmax,ss on fostamatinib co-administration with OC: increase in exposure
[2] = tested on: progesterone, luteinizing hormone, follicle-stimulating hormone, sex hormone-binding globulin; assay: OC interaction study, pharmacodynamics; assay type: in vivo, human
[3] = Safety and tolerability, all three studies; assay type: in vivo, human
How it was run: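 Healthy subjects. Safety set was everyone given at least one dose of investigational product, with all available data used. Assessed throughout: incidence and severity of adverse events, clinical laboratory data, vital signs, 12-lead ECG and physical examination. AEs were tabulated by MedDRA. In the statin study, single statin doses were given alone and then with fostamatinib in a two-period, fixed-sequence design.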

BCRP = conditions: read-out: half maximal inhibitory concentration (IC50), BCRP; in vitro; ref AstraZeneca, data on file; cited from earlier work
[4] = tested on: international normalized ratio (INR); assay: Warfarin interaction study, pharmacodynamics; parameters: species or system human; conditions: in vivo
[5] = typical value; not determined in the current studies; cited from earlier work
[6] = for Increase in AUC with fostamatinib / Individual Cmax differences (warfarin alone to warfarin plus fostamatinib): human; for Increase in AUC with fostamatinib / Individual Cmax differences (warfarin alone to warfarin plus fostamatinib) / Individual AUC differences / Prolongation of t½λz: in vivo
[7] = not given; remark: listed apart in the source
[8] = cited from earlier work
[9] = fostamatinib co-administration with OC

## C#C[C@]1(O)CC[C@H]2[C@@H]3CCc4cc(O)ccc4[C@H]3CC[C@@]21C [Ethinyl estradiol, ethinyl estradiol]
[1]; geometric LS mean ratio
  AUCss ratio Microgynon + fostamatinib/microgynon alone: 128.2%
  Cmax,ss ratio Microgynon + fostamatinib/microgynon alone: 134.3%
[1]
  Change in AUCss on fostamatinib co-administration with OC: 28%
  Change in Cmax,ss on fostamatinib co-administration with OC: 34%

## COc1cc(Nc2ncc(F)c(Nc3ccc4c(n3)N(COP(=O)(O)O)C(=O)C(C)(C)O4)n2)cc(OC)c1OC [Fostamatinib, fostamatinib]
[2]; [9]
  Decrease in exposure to follicle-stimulating hormone: ≈ 20%
  Decrease in exposure to luteinizing hormone: ≈ 20%
[2]; in vivo
  Luteinizing hormone AUCss ratio Microgynon + fostamatinib/microgynon alone: 83.2%
  Luteinizing hormone Cmax,ss ratio Microgynon + fostamatinib/microgynon alone: 75.6%
  Progesterone AUCss ratio Microgynon + fostamatinib/microgynon alone: 104.3%
  Progesterone Cmax,ss ratio Microgynon + fostamatinib/microgynon alone: 99.8%
[3]
  Tolerability: well tolerated
BCRP
  IC50: 50 nM
[4]
  AUCINR,0–168 ratio Warfarin + fostamatinib/warfarin alone: 97.0%
  INRmax ratio Warfarin + fostamatinib/warfarin alone: 89.7%

## C#C[C@]1(O)CC[C@H]2[C@@H]3CCC4=CC(=O)CC[C@@H]4[C@H]3CC[C@@]21CC [Levonorgestrel, levonorgestrel]
[1]; geometric LS mean ratio
  AUCss ratio Microgynon + fostamatinib/microgynon alone: 105.1%
[1]
  Change in AUCss on fostamatinib co-administration with OC: 5%
  Change in Cmax,ss on fostamatinib co-administration with OC: −3%

## COc1cc(Nc2ncc(F)c(Nc3ccc4c(n3)NC(=O)C(C)(C)O4)n2)cc(OC)c1OC [R406]
[1]; Fostamatinib + OC, period 2 day 21
  Cmax,ss, geometric mean: 812 ng/mL
Fostamatinib combined with rosuvastatin
  Increase in exposure: ≈ 10%
BCRP
  IC50: 31 nM
[5]
  half-life: ~ 14 h
[6]; Fostamatinib + warfarin
  Cmax,ss, geometric mean: 557 ng/mL
[7]; fostamatinib combined with simvastatin
  Increase in exposure: ≈ 10%

## CC(=O)C[C@H](c1ccccc1)c1c(O)c2ccccc2oc1=O [R-Warfarin, R-warfarin]
[6]
  Increase in AUC with fostamatinib: 18%
  Individual Cmax differences (warfarin alone to warfarin plus fostamatinib): −16.1 to 22%
  Individual AUC differences: 5.0-33.0%
  Prolongation of t½λz: approximately 6 h

## CC(C)c1nc(N(C)S(C)(=O)=O)nc(-c2ccc(F)cc2)c1/C=C/[C@@H](O)C[C@@H](O)CC(=O)O [Rosuvastatin, rosuvastatin]
[8]
  absorption (restricted by BCRP): 50%
human, in vivo
  Increase in AUC with fostamatinib: 96%
  Increase in Cmax with fostamatinib: 88%

## CC(=O)C[C@@H](c1ccccc1)c1c(O)c2ccccc2oc1=O [S-Warfarin, S-warfarin]
[6]
  Increase in AUC with fostamatinib: 13%
  Individual Cmax differences (warfarin alone to warfarin plus fostamatinib): −25.6 to 27%
  Individual AUC differences: 0.0-36.0%
  Prolongation of t½λz: approximately 6 h

## CCC(C)(C)C(=O)O[C@H]1C[C@@H](C)C=C2C=C[C@H](C)[C@H](CC[C@@H](O)C[C@@H](O)CC(=O)O)[C@H]21 [Simvastatin acid, simvastatin acid]
[7]; human, in vivo
  Decrease in half-life in the presence of fostamatinib: about 1.5 h
  Increase in AUC with fostamatinib: 74%
  Increase in Cmax with fostamatinib: 83%

## CCC(C)(C)C(=O)O[C@H]1C[C@@H](C)C=C2C=C[C@H](C)[C@H](CC[C@@H]3C[C@@H](O)CC(=O)O3)[C@H]21 [Simvastatin, simvastatin]
[7]; human, in vivo
  Change in tmax with fostamatinib: marginal change
  Decrease in half-life in the presence of fostamatinib: approximately 3 h
[7]; with fostamatinib
  Net apparent reduction in clearance: 40.3%
